The results in this text go back to ChEMBL document CHEMBL1765055 (J Med Chem, 2011).

Several values for one entry are separate records, joined by “and”; a condition that tells them apart may be missing. Identical values can stand only once. Non-standard residues stand in square brackets, D forms with d. Residues, ends and D or L forms follow the SMILES beside them. N(4-hydroxyphenethyl)Gly = O=C(O)CNCCc1ccc(O)cc1; Gly(N-4-hydroxybenzyl) = O=C(O)CNCc1ccc(O)cc1; N(1S-Me-propyl)Gly = CC[C@H](C)NCC(=O)O

Test [1] addresses T1, Neurotensin receptor type 1 (Homo sapiens, UniProt P30989). The test is described as follows: Displacement of [3H]neurotensin from human NTS1 receptor expressed in CHO cells. The format is cell-based.
Test [2] has as its target T2, Neurotensin receptor type 2 (Homo sapiens, UniProt O95665). The test is described as follows: Displacement of [3H]NT from human NTS2 receptor expressed in HEK293 cells. The format is cell-based. On the technique in general: Displacement assays read how much labelled ligand stays bound in the presence of the test substance.
The species entered for test [3] is Homo sapiens. The test is described as follows: Selectivity ratio of Ki for human NTS1 to Ki for human NTS2.
In test [4] the target is T2, Neurotensin receptor type 2. The test is described as follows: Agonist activity at human NTS2 receptor expressed in HEK293 cells assessed as inhibition of constitutive activity on MAPK-mediated luciferase activity. Format: functional, cell-based.
Test [5] has the same target. The test is described as follows: Ratio of compound Emax to neurotensin Emax for human NTS2 receptor.
Test [6] addresses T1, Neurotensin receptor type 1. The test is described as follows: Ratio of compound Emax to neurotensin Emax for human NTS1 receptor.
The target in test [7] is T2, Neurotensin receptor type 2. The test is described as follows: Agonist activity at human NTS2 receptor expressed in HEK293 cells assessed as inhibition of constitutive activity on MAPK-mediated luciferase activity at 3 uM in presence of SR142948A. The format is functional, cell-based. In a few lines: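 HEK 293 cells transiently expressing hNTS2 plus Elk1 trans-activator/luciferase reporter plasmids were reseeded in 1% FBS medium. They received 3 μM compound together with graded concentrations of the antagonist SR142948A for 24 h at 37 °C. Luciferase luminescence was measured as the readout of constitutive MAPK activity. Mean curves came from 7–11 independent experiments in triplicate.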

T2 sequence (O95665 whole entry): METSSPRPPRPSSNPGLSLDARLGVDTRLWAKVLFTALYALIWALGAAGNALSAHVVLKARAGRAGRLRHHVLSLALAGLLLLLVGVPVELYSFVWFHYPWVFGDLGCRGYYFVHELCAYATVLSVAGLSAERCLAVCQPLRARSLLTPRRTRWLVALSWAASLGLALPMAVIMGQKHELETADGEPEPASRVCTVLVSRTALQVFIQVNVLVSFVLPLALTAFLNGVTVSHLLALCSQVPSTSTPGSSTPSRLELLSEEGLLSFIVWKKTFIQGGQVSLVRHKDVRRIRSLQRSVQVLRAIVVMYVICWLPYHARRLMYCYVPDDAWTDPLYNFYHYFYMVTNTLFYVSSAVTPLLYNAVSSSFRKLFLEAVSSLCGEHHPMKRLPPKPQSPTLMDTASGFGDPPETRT
T1 sequence (P30989 whole entry): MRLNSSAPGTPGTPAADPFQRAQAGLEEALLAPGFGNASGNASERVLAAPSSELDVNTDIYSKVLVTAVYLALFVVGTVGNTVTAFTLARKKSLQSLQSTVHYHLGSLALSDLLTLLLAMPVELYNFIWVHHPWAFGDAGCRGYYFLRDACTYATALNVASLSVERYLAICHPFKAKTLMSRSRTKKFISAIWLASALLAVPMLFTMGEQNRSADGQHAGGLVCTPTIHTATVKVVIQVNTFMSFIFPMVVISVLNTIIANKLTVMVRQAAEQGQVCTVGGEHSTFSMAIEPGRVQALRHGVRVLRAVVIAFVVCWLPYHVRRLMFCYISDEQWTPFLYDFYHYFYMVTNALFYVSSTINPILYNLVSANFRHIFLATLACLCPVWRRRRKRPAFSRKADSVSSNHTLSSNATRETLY

With `CC[C@H](C)[C@H](NC(=O)CN(CCc1ccc(O)cc1)C(=O)[C@@H]1CCCN1C(=O)[C@H](CCCNC(=N)N)NC(=O)[C@@H](N)CCCCN)C(=O)N[C@@H](CC(C)C)C(=O)O` (H-KRP[N(4-hydroxyphenethyl)Gly]IL-OH), the figures for the Ki in test [1] and in test [2] were 8300 nM and 4.4 nM, respectively. Also, the Ratio Ki in test [3] came to 1900. Also, in test [4], the EC50 (usually the concentration that produces a half-maximal response) was 690 nM. Also, the Emax in test [5] turned out to be 4.6.
Turning to H-RRPAIL-OH [listing 1 of 2 here], the Ki (commonly a measure of affinity in units of concentration, obtained from inhibition or displacement) came to 1300 nM in test [1] and 83 nM in test [2].
For the compound `CC[C@H](C)[C@H](NC(=O)CN(CCc1ccc(O)cc1)C(=O)[C@@H]1CCCN1C(=O)[C@H](CCCCN)NC(=O)[C@@H](N)CCCCN)C(=O)N[C@@H](CC(C)C)C(=O)O` (H-KKP[N(4-hydroxyphenethyl)Gly]IL-OH), the Ki in test [1] worked out at 32000 nM; in test [2] it was 4.3 nM. For the same compound, the Ratio Ki in test [3] amounted to 7400. In addition, the EC50 in test [4] is 590 nM. Moreover, in test [5], the Emax is 3.1.
As to H-RRAYIL-OH [listing 1 of 2 here], the Ki was 26 nM in test [1] and 63 nM in test [2].
As to H-RAPYIL-OH [listing 1 of 2 here], in test [3], the Ratio Ki amounted to 0.46.
Still for that read-out and setting: for H-RRPAIL-OH [listing 2 of 2 here] the value was 16.
In the case of `CC[C@H](C)N(CC(=O)N[C@@H](CC(C)C)C(=O)O)C(=O)[C@H](Cc1ccc(O)cc1)NC(=O)[C@@H]1CCCN1C(=O)[C@H](CCCCN)NC(=O)[C@@H](N)CCCCN` (H-KKPY[N(1S-Me-propyl)Gly]L-OH), the Ki in test [1] is 3000 nM and 3300 nM; in test [2], 330 nM and 1200 nM.
Regarding H-RRPYAL-OH [listing 1 of 2 here], the values for the Ki in test [1] and in test [2] were 100 nM and 63 nM, respectively.
`CC[C@H](C)[C@H](NC(=O)CN(CCc1ccc(OC)cc1)C(=O)[C@@H]1CCCN1C(=O)[C@H](CCCN=C(N)N)NC(=O)[C@@H](N)CCCN=C(N)N)C(=O)N[C@@H](CC(C)C)C(=O)O`: in test [2], the affinity, expressed as Ki, was 38 nM.
For `CC[C@H](C)[C@H](NC(=O)CN(Cc1ccc(O)cc1)C(=O)[C@@H]1CCCN1C(=O)[C@H](CCCCN)NC(=O)[C@@H](N)CCCCN)C(=O)N[C@@H](CC(C)C)C(=O)O` (H-KKP[Gly(N-4-hydroxybenzyl)]IL-OH), the Ki in test [1] stood at 30000 nM; in test [2], 1000 nM. The Ratio Ki in test [3] worked out at 30.
In the case of `CC[C@H](C)[C@H](NC(=O)CN(CCc1ccc(O)cc1)C(=O)[C@@H]1CCCN1C(=O)[C@H](CCCCN)NC(=O)[C@@H](N)CCCNC(=N)N)C(=O)N[C@@H](CC(C)C)C(=O)O` (H-RKP[N(4-hydroxyphenethyl)Gly]IL-OH), the Ki in test [1] worked out at 80000 nM; in test [2], 6.7 nM. The Ratio Ki in test [3] came out at 12000. Further, in test [4], the EC50 was 840 nM. Also, the values for the Emax in test [6] and in test [5] were 0.07 and 2.6, respectively.
For the compound `CC[C@H](C)[C@H](NC(=O)CN(CCc1ccc(O)cc1)C(=O)[C@@H]1CCCN1C(=O)[C@H](CCCNC(=N)N)NC(=O)[C@@H](N)CCCNC(=N)N)C(=O)N[C@@H](CC(C)C)C(=O)O`, in test [2], the Ki was 8.8 nM. Further, the EC50 in test [4] was 480 nM. In addition, in test [7], the Activity result was “Dose-dependent effect”.
On to `CC[C@H](C)[C@H](NC(=O)[C@H](Cc1ccc(O)cc1)NC(=O)[C@@H]1CCCN1C(=O)[C@H](CCCCN)NC(=O)CNCCCCN)C(=O)N[C@@H](CC(C)C)C(=O)O`, for which the affinity in test [2], expressed as Ki, was 0.74 nM.
On to `CC[C@H](C)[C@H](NC(=O)[C@H](Cc1ccc(O)cc1)NC(=O)[C@@H]1CCCN1C(=O)[C@H](CCCCN)NC(=O)[C@@H](N)CCCCN)C(=O)N[C@@H](CC(C)C)C(=O)O`, for which affinity in test [2] was put at a Ki of 6.1 nM.
Same read-out and setting: the result for `CC[C@H](C)[C@H](NC(=O)[C@H](Cc1ccc(O)cc1)NC(=O)[C@@H]1CCCN1C(=O)[C@H](CCCCN)NC(=O)[C@@H](N)CCCCN)C(=O)N(CC(=O)O)CC(C)C` reads 1600 nM.
`CC[C@H](C)[C@H](NC(=O)[C@H](Cc1ccc(O)cc1)NC(=O)[C@@H]1CCCN1C(=O)[C@H](CCCNC(=N)N)NC(=O)[C@@H](N)CCCNC(=N)N)C(=O)N[C@@H](C)C(=O)O`: the affinity in test [2], expressed as Ki, was 1300 nM.
Take `CC[C@H](C)[C@H](NC(=O)CN(CCc1ccccn1)C(=O)[C@@H]1CCCN1C(=O)[C@H](CCCNC(=N)N)NC(=O)[C@@H](N)CCCNC(=N)N)C(=O)N[C@@H](CC(C)C)C(=O)O`: the Ki in test [2] amounted to 100 nM.
In the case of H-RRAYIL-OH [listing 2 of 2 here], the Ratio Ki in test [3] came to 0.41.
With H-RAPYIL-OH [listing 2 of 2 here], the Ki in test [1] worked out at 11 nM; in test [2], 24 nM.
For `CC[C@H](C)[C@H](NC(=O)[C@H](Cc1ccc(O)cc1)NC(=O)[C@@H]1CCCN1C(=O)CN(CCCCN)C(=O)[C@@H](N)CCCCN)C(=O)N[C@@H](CC(C)C)C(=O)O`, the affinity in test [2] corresponds to a Ki of 21 nM.
Same read-out and setting: for `CC[C@H](C)[C@H](NC(=O)CN(CCc1ccccc1)C(=O)[C@@H]1CCCN1C(=O)[C@H](CCCN=C(N)N)NC(=O)[C@@H](N)CCCN=C(N)N)C(=O)N[C@@H](CC(C)C)C(=O)O` the value was 20 nM.
Take H-RRPYAL-OH [listing 2 of 2 here]: in test [3], the Ratio Ki is 1.6.
For the compound `CC[C@H](C)[C@H](NC(=O)[C@H](CC1=CC=C(O)CC1)NC(=O)[C@@H]1CCCN1C(=O)[C@H](CCCNC(=N)N)NC(=O)[C@@H](N)CCCNC(=N)N)C(=O)N[C@@H](CC(C)C)C(=O)O`, the Kd (usually the concentration at which binding is half-saturated) in test [2] stood at 1.2 nM.
With H-ARPYIL-OH, the values for the Ki in test [1] and in test [2] were 4.6 nM and 56 nM, respectively. The Ratio Ki in test [3] came out at 0.082.
